{"source": "ChEMBL document CHEMBL5303300", "about": "“EUbOPEN Chemogenomics Library - Multiplex” (2023)", "tested_on": "U2OS", "assay": "Multiplex assay against U2OS", "format": "toxicity, cell-based", "conditions": "human, number of replicates 2", "in_short": "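Live cells were stained at seeding with Hoechst33342, BioTracker Green Microtubule Cytoskeleton Dye, MitoTracker Red and Annexin V Alexa Fluor 680. Following compound addition, they were imaged on a CQ1 microscope at 37°C and 5% CO2 and gated by CellPathfinder machine learning into Hoechst high-intensity objects or normal cells, with normal cells split into healthy, pyknosed or fragmented nuclei and pyknosed cells into mitotic or apoptotic. Tubulin, mitochondrial-mass and membrane-permeability phenotypes are per cents of healthy-nucleus cells.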", "key": {"[1]": {"conditions": "12 h, 1 µM, compound concentration 1 uM"}, "[2]": {"conditions": "12 h, 10 µM, compound concentration 10 uM"}, "[3]": {"conditions": "24 h, 1 µM, compound concentration 1 uM"}, "[4]": {"conditions": "24 h, 10 µM, compound concentration 10 uM"}, "[5]": {"conditions": "48 h, 1 µM, compound concentration 1 uM"}, "[6]": {"conditions": "48 h, 10 µM, compound concentration 10 uM"}}, "note": "Several values for one entry are separate records, joined by “and”; a condition that tells them apart may be missing. Identical values can stand only once."}
{"smiles": "Cc1c(C(=O)Nc2ccc(N3C[C@@H](C)O[C@@H](C)C3)nc2)cccc1-c1ccc(OC(F)(F)F)cc1", "note": "[SONIDEGIB]", "values": [{"measurement": "Population Apoptotic (%)", "setting": "[1]", "value": "66% and 51%"}, {"measurement": "Population Healthy Nuclei (%)", "setting": "[1]", "value": "60% and 79%"}, {"measurement": "Population Hoechst High Intensity Objects (%)", "setting": "[1]", "value": 0, "unit": "%"}, {"measurement": "Population Membrane Permeable-Phenotype (%)", "setting": "[1]", "value": "4% and 1%"}, {"measurement": "Population Mitochondria Different-Phenotype (%)", "setting": "[1]", "value": 0, "unit": "%"}, {"measurement": "Population Mitotic Cells (%)", "setting": "[1]", "value": "33% and 48%"}, {"measurement": "Population Normal (%)", "setting": "[1]", "value": 100, "unit": "%"}, {"measurement": "Population Pyknosed Nuclei (%)", "setting": "[1]", "value": "7% and 13%"}, {"measurement": "Population Tubulin-Different-Phenotype (%)", "setting": "[1]", "value": "56% and 90%"}, {"measurement": "Population Healthy Nuclei (%)", "setting": "[2]", "value": "61% and 85%"}, {"measurement": "Population Hoechst High Intensity Objects (%)", "setting": "[2]", "value": 0, "unit": "%"}, {"measurement": "Population Membrane Permeable-Phenotype (%)", "setting": "[2]", "value": "0% and 1%"}, {"measurement": "Population Mitochondria Different-Phenotype (%)", "setting": "[2]", "value": 0, "unit": "%"}, {"measurement": "Population Mitotic Cells (%)", "setting": "[2]", "value": "100% and 54%"}, {"measurement": "Population Normal (%)", "setting": "[2]", "value": 100, "unit": "%"}, {"measurement": "Population Pyknosed Nuclei (%)", "setting": "[2]", "value": 11, "unit": "%"}, {"measurement": "Population Tubulin-Different-Phenotype (%)", "setting": "[2]", "value": "57% and 90%"}, {"measurement": "Population Apoptotic (%)", "setting": "[3]", "value": "50% and 66%"}, {"measurement": "Population Healthy Nuclei (%)", "setting": "[3]", "value": "68% and 85%"}, {"measurement": "Population Hoechst High Intensity Objects (%)", "setting": "[3]", "value": 0, "unit": "%"}, {"measurement": "Population Membrane Permeable-Phenotype (%)", "setting": "[3]", "value": "0% and 2%"}, {"measurement": "Population Mitochondria Different-Phenotype (%)", "setting": "[3]", "value": 0, "unit": "%"}, {"measurement": "Population Mitotic Cells (%)", "setting": "[3]", "value": "50% and 33%"}, {"measurement": "Population Normal (%)", "setting": "[3]", "value": "100% and 99%"}, {"measurement": "Population Pyknosed Nuclei (%)", "setting": "[3]", "value": "4% and 9%"}, {"measurement": "Population Tubulin-Different-Phenotype (%)", "setting": "[3]", "value": "64% and 88%"}, {"measurement": "Population Apoptotic (%)", "setting": "[4]", "value": "50% and 63%"}, {"measurement": "Population Healthy Nuclei (%)", "setting": "[4]", "value": "61% and 90%"}, {"measurement": "Population Hoechst High Intensity Objects (%)", "setting": "[4]", "value": 0, "unit": "%"}, {"measurement": "Population Membrane Permeable-Phenotype (%)", "setting": "[4]", "value": "4% and 1%"}, {"measurement": "Population Mitochondria Different-Phenotype (%)", "setting": "[4]", "value": 0, "unit": "%"}, {"measurement": "Population Mitotic Cells (%)", "setting": "[4]", "value": "50% and 36%"}, {"measurement": "Population Normal (%)", "setting": "[4]", "value": 100, "unit": "%"}, {"measurement": "Population Pyknosed Nuclei (%)", "setting": "[4]", "value": "10% and 7%"}, {"measurement": "Population Tubulin-Different-Phenotype (%)", "setting": "[4]", "value": "75% and 90%"}, {"measurement": "Population Apoptotic (%)", "setting": "[5]", "value": "33% and 54%"}, {"measurement": "Population Healthy Nuclei (%)", "setting": "[5]", "value": "60% and 89%"}, {"measurement": "Population Hoechst High Intensity Objects (%)", "setting": "[5]", "value": 0, "unit": "%"}, {"measurement": "Population Membrane Permeable-Phenotype (%)", "setting": "[5]", "value": "6% and 1%"}, {"measurement": "Population Mitochondria Different-Phenotype (%)", "setting": "[5]", "value": 0, "unit": "%"}, {"measurement": "Population Mitotic Cells (%)", "setting": "[5]", "value": "66% and 45%"}, {"measurement": "Population Normal (%)", "setting": "[5]", "value": 100, "unit": "%"}, {"measurement": "Population Pyknosed Nuclei (%)", "setting": "[5]", "value": "5% and 7%"}, {"measurement": "Population Tubulin-Different-Phenotype (%)", "setting": "[5]", "value": "70% and 89%"}, {"measurement": "Population Apoptotic (%)", "setting": "[6]", "value": "42% and 46%"}, {"measurement": "Population Healthy Nuclei (%)", "setting": "[6]", "value": "71% and 91%"}, {"measurement": "Population Hoechst High Intensity Objects (%)", "setting": "[6]", "value": 0, "unit": "%"}, {"measurement": "Population Membrane Permeable-Phenotype (%)", "setting": "[6]", "value": "0% and 1%"}, {"measurement": "Population Mitochondria Different-Phenotype (%)", "setting": "[6]", "value": 0, "unit": "%"}, {"measurement": "Population Mitotic Cells (%)", "setting": "[6]", "value": "57% and 53%"}, {"measurement": "Population Normal (%)", "setting": "[6]", "value": 100, "unit": "%"}, {"measurement": "Population Pyknosed Nuclei (%)", "setting": "[6]", "value": "8% and 6%"}, {"measurement": "Population Tubulin-Different-Phenotype (%)", "setting": "[6]", "value": "74% and 89%"}]}
{"smiles": "Cc1ccc2c(c1CCC(=O)O)CC[C@@H](NS(=O)(=O)c1ccc(Cl)cc1)C2", "note": "[TERUTROBAN]", "values": [{"measurement": "Population Apoptotic (%)", "setting": "[1]", "value": "44% and 33%"}, {"measurement": "Population Healthy Nuclei (%)", "setting": "[1]", "value": "83% and 55%"}, {"measurement": "Population Hoechst High Intensity Objects (%)", "setting": "[1]", "value": 0, "unit": "%"}, {"measurement": "Population Membrane Permeable-Phenotype (%)", "setting": "[1]", "value": "1% and 0%"}, {"measurement": "Population Mitochondria Different-Phenotype (%)", "setting": "[1]", "value": "1% and 0%"}, {"measurement": "Population Mitotic Cells (%)", "setting": "[1]", "value": "56% and 66%"}, {"measurement": "Population Normal (%)", "setting": "[1]", "value": 100, "unit": "%"}, {"measurement": "Population Pyknosed Nuclei (%)", "setting": "[1]", "value": "11% and 7%"}, {"measurement": "Population Tubulin-Different-Phenotype (%)", "setting": "[1]", "value": "92% and 47%"}, {"measurement": "Population Apoptotic (%)", "setting": "[2]", "value": "44% and 50%"}, {"measurement": "Population Fragmented Nuclei (%)", "setting": "[2]", "value": "8% and 2%"}, {"measurement": "Population Healthy Nuclei (%)", "setting": "[2]", "value": "76% and 86%"}, {"measurement": "Population Hoechst High Intensity Objects (%)", "setting": "[2]", "value": 0, "unit": "%"}, {"measurement": "Population Membrane Permeable-Phenotype (%)", "setting": "[2]", "value": "4% and 2%"}, {"measurement": "Population Mitochondria Different-Phenotype (%)", "setting": "[2]", "value": "2% and 0%"}, {"measurement": "Population Mitotic Cells (%)", "setting": "[2]", "value": "55% and 50%"}, {"measurement": "Population Normal (%)", "setting": "[2]", "value": 100, "unit": "%"}, {"measurement": "Population Pyknosed Nuclei (%)", "setting": "[2]", "value": "15% and 10%"}, {"measurement": "Population Tubulin-Different-Phenotype (%)", "setting": "[2]", "value": "73% and 87%"}, {"measurement": "Population Apoptotic (%)", "setting": "[3]", "value": "50% and 61%"}, {"measurement": "Population Healthy Nuclei (%)", "setting": "[3]", "value": "61% and 87%"}, {"measurement": "Population Hoechst High Intensity Objects (%)", "setting": "[3]", "value": 0, "unit": "%"}, {"measurement": "Population Membrane Permeable-Phenotype (%)", "setting": "[3]", "value": "0% and 1%"}, {"measurement": "Population Mitochondria Different-Phenotype (%)", "setting": "[3]", "value": 0, "unit": "%"}, {"measurement": "Population Mitotic Cells (%)", "setting": "[3]", "value": "50% and 38%"}, {"measurement": "Population Normal (%)", "setting": "[3]", "value": 100, "unit": "%"}, {"measurement": "Population Pyknosed Nuclei (%)", "setting": "[3]", "value": "5% and 8%"}, {"measurement": "Population Tubulin-Different-Phenotype (%)", "setting": "[3]", "value": "66% and 92%"}, {"measurement": "Population Apoptotic (%)", "setting": "[4]", "value": "66% and 62%"}, {"measurement": "Population Fragmented Nuclei (%)", "setting": "[4]", "value": "9% and 2%"}, {"measurement": "Population Healthy Nuclei (%)", "setting": "[4]", "value": "81% and 87%"}, {"measurement": "Population Hoechst High Intensity Objects (%)", "setting": "[4]", "value": 0, "unit": "%"}, {"measurement": "Population Membrane Permeable-Phenotype (%)", "setting": "[4]", "value": "5% and 0%"}, {"measurement": "Population Mitochondria Different-Phenotype (%)", "setting": "[4]", "value": "3% and 0%"}, {"measurement": "Population Mitotic Cells (%)", "setting": "[4]", "value": "33% and 37%"}, {"measurement": "Population Normal (%)", "setting": "[4]", "value": 100, "unit": "%"}, {"measurement": "Population Pyknosed Nuclei (%)", "setting": "[4]", "value": "8% and 10%"}, {"measurement": "Population Tubulin-Different-Phenotype (%)", "setting": "[4]", "value": "75% and 92%"}, {"measurement": "Population Apoptotic (%)", "setting": "[5]", "value": "37% and 58%"}, {"measurement": "Population Healthy Nuclei (%)", "setting": "[5]", "value": "66% and 91%"}, {"measurement": "Population Hoechst High Intensity Objects (%)", "setting": "[5]", "value": 0, "unit": "%"}, {"measurement": "Population Membrane Permeable-Phenotype (%)", "setting": "[5]", "value": 2, "unit": "%"}, {"measurement": "Population Mitochondria Different-Phenotype (%)", "setting": "[5]", "value": 0, "unit": "%"}, {"measurement": "Population Mitotic Cells (%)", "setting": "[5]", "value": "62% and 41%"}, {"measurement": "Population Normal (%)", "setting": "[5]", "value": 100, "unit": "%"}, {"measurement": "Population Pyknosed Nuclei (%)", "setting": "[5]", "value": "11% and 5%"}, {"measurement": "Population Tubulin-Different-Phenotype (%)", "setting": "[5]", "value": "73% and 94%"}, {"measurement": "Population Apoptotic (%)", "setting": "[6]", "value": "25% and 57%"}, {"measurement": "Population Fragmented Nuclei (%)", "setting": "[6]", "value": "3% and 1%"}, {"measurement": "Population Healthy Nuclei (%)", "setting": "[6]", "value": "85% and 91%"}, {"measurement": "Population Hoechst High Intensity Objects (%)", "setting": "[6]", "value": 0, "unit": "%"}, {"measurement": "Population Membrane Permeable-Phenotype (%)", "setting": "[6]", "value": "4% and 1%"}, {"measurement": "Population Mitochondria Different-Phenotype (%)", "setting": "[6]", "value": "4% and 0%"}, {"measurement": "Population Mitotic Cells (%)", "setting": "[6]", "value": "75% and 42%"}, {"measurement": "Population Normal (%)", "setting": "[6]", "value": 100, "unit": "%"}, {"measurement": "Population Pyknosed Nuclei (%)", "setting": "[6]", "value": "10% and 6%"}, {"measurement": "Population Tubulin-Different-Phenotype (%)", "setting": "[6]", "value": "72% and 93%"}]}
